From PubChem
GRIN3A LBD mod – binders of NR3A ligand-binding domain, primary screen, biophysical, differential scanning fluorimetry, uHTS; Tm shift relative to glycine control, % at 25 µM; 340,000 compounds, 2.5% hits; AID 1259313, 2017; NR3A LBD differential scanning fluorimetry, Tm shift; 0% = protein alone, 100% = glycine-bound protein; Glutamate receptor ionotropic, NMDA 3A (GRIN3A) ligand-binding domain;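 active means melting temperature shift of at least 10% of the positive control shift, at one fixed dose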
H9c2 protect – cardioprotection against H2O2-induced cell death, primary screen, uHTS, H9c2 cells, ATPLite luminescence. H9c2 cardiomyocytes, H2O2 injury protection, 2 h. protection from H2O2 cell death, % at 20 µM. 360,000 compounds, 0.63% hits;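 active means compounds giving at least 50% protection of heart cells from peroxide-induced death in the single-dose screen, raw or plate-pattern-corrected value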;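 further: 0% = DMSO wells with peroxide and 100% = DMSO wells without peroxide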
Arr AP2 block – inhibitors of beta-arrestin/AP2 binding, primary screen, biochemical, GPCR trafficking, flow cytometry | AID 504490, 2011 | FITC-arrestin peptide / GST-AP2 beads; AP2 beta2 appendage carries R879A mutation | 340,000 compounds, 0.31% hits | inhibition, % at 10 µM | beta-arrestin 1 C-terminal peptide binding to AP2 beta2-adaptin appendage (human);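 active means inhibition above a set limit, near 3 SD of compounds lacking own fluorescence, cut at about 54% in these data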;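 further: plate controls were DMSO wells for no effect and 5 µM unlabelled arrestin peptide for full effect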
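Measured by: flow cytometry, FL1 (488/535 nm); Material: AP2 appendage R879A on GSH beads; Evaluation: percent response; Timing: pre-incubation 12 min, peptide binding 1 h, room temperature; Also added: 50 nM FITC-arrestin peptide; Medium: PBS with 0.05% Tween 20 and 0.1% BSA.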
SENP1 inh – human SENP1 catalytic domain inhibitors, primary screen, biochemical, FRET, uHTS | inhibition, % at 10 µM | recombinant SENP1 catalytic domain, CyPet-SUMO1-YPet FRET cleavage | 360,000 compounds, 0.21% hits | Sentrin-specific protease 1 (Homo sapiens), Q9P0U3;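 active means inhibition at least 30% at 10 µM, raw YFP signal under a set limit, fluorescence ratio 0.5 to 1.5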;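 further: 0% = enzyme with DMSO and 100% = no enzyme wells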
Target sequence (Q9P0U3 419-644 limits assumed): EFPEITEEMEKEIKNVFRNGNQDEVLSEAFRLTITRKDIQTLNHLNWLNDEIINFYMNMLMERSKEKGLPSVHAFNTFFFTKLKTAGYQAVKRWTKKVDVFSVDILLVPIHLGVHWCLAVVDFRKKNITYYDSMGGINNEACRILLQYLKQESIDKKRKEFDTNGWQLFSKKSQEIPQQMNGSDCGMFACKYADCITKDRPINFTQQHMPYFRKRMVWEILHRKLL
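Test system: human SENP1 catalytic domain; medium: Tris pH 8 buffer plus EDTA, NaCl, BME, BSA, NP40, catalase; incubation: 50 min reaction at room temperature; technique: FRET, CFP and YFP emission; controls: no-enzyme low control and enzyme-plus-DMSO high control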
FAS-TE inh – FAS thioesterase domain inhibitors, primary screen, biochemical, fluorescence intensity, uHTS | inhibition, % at 15 µM | 360,000 compounds, 0.67% hits | Fatty acid synthase (Homo sapiens), P49327 | recombinant FAS-TE, OMFH fluorogenic substrate, fluorescence endpoint;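 active means compounds whose normalised, plate-corrected inhibition of enzyme fluorescence in the single-dose primary screen is 50% or more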;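 further: 0% = DMSO with enzyme and 100% = substrate without enzyme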
hiPSC survival – enhancers of single-cell hiPSC survival, primary screen, ATPlite luminescence | AID 602274, 2012 | 100% = ROCK inhibitor wells, 0% = DMSO | survival enhancement, % at 20 µM | 360,000 compounds, 0.044% hits; in the data active means survival enhancement above about 18%;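 further: cells exposed to compounds for 16 hours before the ATP read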
FAS-TE inh conf – FAS thioesterase domain inhibitors, confirmation, biochemical, fluorescence intensity, single concentration. shares compounds with FAS-TE inh. recombinant FAS-TE, OMFH fluorogenic substrate. inhibition, % at 15 µM. 2,300 compounds, 45% hits. AID 624325, 2012;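 active means compounds inhibiting the enzyme by at least 50% at 15 µM in any one of the replicates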;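 further: 0% = enzyme with DMSO only and 100% = wells lacking enzyme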
The depositor's hits bear a star; · = no result shown. The list is not random: actives were taken first. Their share in the collection is about 4%.

SMILES	GRIN3A LBD mod	H9c2 protect	Arr AP2 block	SENP1 inh	FAS-TE inh	hiPSC survival	FAS-TE inh conf
CCCCOc1ccc(C(=O)N/C(=C\c2ccc([N+](=O)[O-])cc2)C(=O)OCc2ccco2)cc1	-2	-10	-6	-1	60*	-1	40
CS(=O)(=O)c1cc([N+](=O)[O-])c(Sc2nc3ccccc3[nH]2)c([N+](=O)[O-])c1	1	-19	45	3	51*	2	32
O=C1C(=Cc2cn(-c3ccccc3)nc2-c2ccc(OCc3ccccc3)cc2)SC(=S)N1CCS(=O)(=O)O	·	14	·	1	71*	2	15
COC(=O)c1sc(NC(=S)NC(=O)c2ccccc2Cl)nc1C	-5	-8	1	-1	-5	-2	·
Cc1ccc(S(=O)(=O)N2C[C@H]3C(=O)C[C@@H](c4ccccc4)N(S(=O)(=O)c4ccc(C)cc4)[C@H]3C[C@H]2c2ccccc2F)cc1	·	-2	·	1	30	0	·
OC(c1ccc(F)c(F)c1)c1ncc(-c2cccc(C(F)(F)F)c2)[nH]1 (centres undefined)	·	-21	·	-1	24	-2	·
COc1ccc(/C=N/NC(=O)c2nc(-c3ccccc3)cc(-c3ccccc3)n2)cc1	1	31	27	1	30	1	·
CCOC(=O)[C@H]1[C@H]2COc3ccc(Br)cc3[C@@H]2N2C(=O)c3c(C)cc(C)cc3NC(=O)[C@@]12C	1	12	2	-1	68*	1	22
CCOC(=O)c1cc2c(=O)n3cccc(C)c3nc2n(CCCOC)c1=NC(=O)c1cccnc1	1	101*	-5	-22	54*	-3	12
COc1cccc(NC(=O)c2cc([N+](=O)[O-])ccc2NC(=O)CNCC2CCCO2)c1 (centres undefined)	-2	10	10	1	52*	-1	57*
CC12CN(C(=O)c3ccc([N+](=O)[O-])cc3)CC(C)(CN(C(=O)c3ccc([N+](=O)[O-])cc3)C1)C2=O	0	·	·	·	·	·	·
Nc1nc(NCCO)nc(NCc2ccccc2)c1[N+](=O)[O-]	0	9	-4	1	0	0	·
O=C(O)CN1C(=O)C2(OCCCO2)c2ccccc21	2	-5	6	0	-10	-2	·
CN(C)S(=O)(=O)c1ccc(N2CCCC2)c(C(=O)Nc2nc3ccc(F)cc3s2)c1	-18	-6	22	-24	71*	2	22
N#CC(C#N)=c1ccc2c(c1)N1C3=C(CCCC3)CC3CCCCC31N=2 (centres undefined)	-5	28	-1	62	51*	0	18
FC(F)(F)c1cccc(N2CCN(C(=S)NC3CCCCC3)CC2)c1	-1	-17	·	-1	51*	-2	28
O=C(Nc1ccccc1C(=O)Nc1nnc(C(F)(F)F)s1)c1ccccc1	4	-13	8	0	53*	0	46*
Cc1cccc(C2=NN(c3ccccc3)[C@@H](C(=O)N3CCOC3=O)[C@@H]2C)c1	-2	-3	-3	-22	19	1	·
COc1ccc(S(=O)(=O)N2CCOCC2)cc1C(=O)Nc1ccc(N2CCCCCC2)cc1	-1	-22	36	1	62*	-4	23
O=C(CC(=O)N/N=C\c1ccc([N+](=O)[O-])cc1)NCCc1ccccc1	-3	-12	-46	1	52*	0	50*
C[C@H](CO)N1C[C@H](C)[C@@H](CN(C)C(=O)CCC(F)(F)F)OCc2cnnn2CCCC1=O	·	-2	·	-2	-13	-1	·
COc1cc(/C=C2\SC(=O)N(Cc3ccc(Cl)cc3)C2=O)cc([N+](=O)[O-])c1O	6	-17	6	5	72*	-2	38
COC(=O)c1sc2ccccc2c1NC(=O)c1ccc(S(=O)(=O)N2CCCC(C)C2)cc1 (centres undefined)	-4	-2	0	3	52*	5	33
CC(C)OC(=O)[C@H]1[C@H](c2ccc(Cl)cc2)[C@@](C#N)(C(N)=O)[C@@H]2C=CC(C(N)=O)=CN21	-1	-6	6	-10	59*	2	59*
CCc1cc2c(=O)oc(-c3ccccc3F)nc2s1	2	5	23	-2	75*	0	60*
SMILES	GRIN3A LBD mod	H9c2 protect	Arr AP2 block	SENP1 inh	FAS-TE inh	hiPSC survival	FAS-TE inh conf
CC[C@H](C)[C@@H](CO)NC(=O)[C@H]1O[C@@H](n2ccc(=O)[nH]c2=O)[C@H](O)[C@@H]1O	·	11	·	1	-5	0	·
NC(c1ccc(F)c(F)c1)c1nc(-c2cc(F)cc(F)c2)cs1 (centres undefined)	·	3	·	1	10	-2	·
Cc1ccc2c(c1)[C@H]1[C@H](CO2)[C@H](c2ccccc2)[C@]2(C)C(=O)Nc3ccc(F)cc3C(=O)N12	0	-1	-3	-2	83*	-3	44
Cc1ccc(C(O)c2ncc(-c3cccc4ccccc34)[nH]2)c(C)c1 (centres undefined)	·	-4	·	0	5	-2	·
COc1cc(/C=N/Nc2nc(Nc3ccccc3)nc(N3CCOCC3)n2)ccc1OC(=O)c1ccco1	2	27	0	4	67*	-5	24
COc1ccc(CCNC(=O)CSc2nc3ccsc3c(=O)n2Cc2ccccn2)cc1OC	·	2	·	-9	-5	-2	·
CCOC1=C2[C@H](c3cccs3)N(S(=O)(=O)c3ccc(C)cc3)C[C@H]2n2c(=O)n(-c3ccccc3)c(=O)n2C1	·	3	·	-16	73*	-1	30
Cc1ccc(NC(=O)C(=O)NCc2ccc(/C=C(/C#N)C(=O)NCc3cccnc3)o2)cc1	-3	-2	5	1	2	-1	·
CCNC(=O)C1(C)CCN(C(=O)c2cc(OC)c(OC)c(OC)c2)C1 (centres undefined)	·	-2	·	0	-6	1	·
